Data: ChEMBL document CHEMBL4052757, “Bistacrines as potential antitrypanosomal agents” (Bioorg Med Chem, 2017)
Activity calls are given as the source filed them. The rule behind the calls is not given here.

How the values were obtained:
[1] = tested on: Trypanosoma brucei brucei; test: Antitrypanosomal activity against Trypanosoma brucei brucei TC221 after 72 hrs by alamar blue assay; assay type: functional; conditions: TC221, 72 h
Summary of the method: (§1)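 T. b. brucei TC221 bloodstream-form proliferation measured by alamarBlue (resazurin reduced to resorufin by living cells); 48 h and 72 h read-outs. IC50 derived per Räz et al. method; each compound tested in duplicate, mean of two values.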

Trypanosoma brucei [2] = test: Inhibition of Trypanosoma brucei trypanothione reductase at 5 uM using 100 uM trypanothione disulfide as substrate by spectrophotometric method relative to control
Summary of the method: (§2)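 TbTryR (about 2 nM) in 40 mM HEPES, 1 mM EDTA, pH 7.5 with 100 µM NADPH; inhibitor 5 µM from DMSO stock, fixed TS2 at 100 or 40 µM; NADPH consumption followed as absorbance decrease; inhibition relative to DMSO control.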

[3] = biological target: Rhodesain (Trypanosoma brucei rhodesiense) (UniProt Q95PM0); test: Inhibition of Trypanosoma brucei rhodesiense rhodesain at 20 uM using Cbz-Phe-Arg-AMC as substrate measured for 5 mins by spectrofluorometric analysis relative to control
Chain of Rhodesain (Trypanosoma brucei rhodesiense) (Q95PM0 1-450): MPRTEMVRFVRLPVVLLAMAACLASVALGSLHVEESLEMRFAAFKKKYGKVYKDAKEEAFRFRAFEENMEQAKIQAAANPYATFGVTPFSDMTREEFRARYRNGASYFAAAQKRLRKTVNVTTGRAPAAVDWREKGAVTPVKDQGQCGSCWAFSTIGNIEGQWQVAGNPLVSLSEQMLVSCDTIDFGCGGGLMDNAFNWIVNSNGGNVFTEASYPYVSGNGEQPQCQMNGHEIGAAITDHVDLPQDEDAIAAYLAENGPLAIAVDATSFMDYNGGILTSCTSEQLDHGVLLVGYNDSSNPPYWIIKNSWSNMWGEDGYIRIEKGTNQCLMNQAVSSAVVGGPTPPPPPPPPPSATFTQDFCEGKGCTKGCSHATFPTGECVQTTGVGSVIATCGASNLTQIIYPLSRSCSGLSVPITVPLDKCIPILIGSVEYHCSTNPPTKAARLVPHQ
Summary of the method: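 Rhodesain in 50 mM sodium acetate pH 5.5 with 5 mM DTT, 5 mM EDTA, 200 mM NaCl; inhibitor 20 µM, substrate Cbz-Phe-Arg-AMC; AMC fluorescence (ex 380/em 460 nm) followed 5 min; activity from slopes of fluorescence vs time versus DMSO control; run in duplicate.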

[4] = tested on: Trypanosoma brucei brucei; test: Antitrypanosomal activity against Trypanosoma brucei brucei TC221 after 48 hrs by alamar blue assay; assay type: functional; conditions: TC221, 48 h; summary of the method: as §1
[5] = biological target: Trypanothione reductase (Trypanosoma cruzi) (UniProt P28593); test: Inhibition of Trypanosoma cruzi trypanothione reductase at 5 uM using 40 uM trypanothione disulfide as substrate by spectrophotometric method relative to control
Chain of Trypanothione reductase (Trypanosoma cruzi) (P28593 whole entry, looked up): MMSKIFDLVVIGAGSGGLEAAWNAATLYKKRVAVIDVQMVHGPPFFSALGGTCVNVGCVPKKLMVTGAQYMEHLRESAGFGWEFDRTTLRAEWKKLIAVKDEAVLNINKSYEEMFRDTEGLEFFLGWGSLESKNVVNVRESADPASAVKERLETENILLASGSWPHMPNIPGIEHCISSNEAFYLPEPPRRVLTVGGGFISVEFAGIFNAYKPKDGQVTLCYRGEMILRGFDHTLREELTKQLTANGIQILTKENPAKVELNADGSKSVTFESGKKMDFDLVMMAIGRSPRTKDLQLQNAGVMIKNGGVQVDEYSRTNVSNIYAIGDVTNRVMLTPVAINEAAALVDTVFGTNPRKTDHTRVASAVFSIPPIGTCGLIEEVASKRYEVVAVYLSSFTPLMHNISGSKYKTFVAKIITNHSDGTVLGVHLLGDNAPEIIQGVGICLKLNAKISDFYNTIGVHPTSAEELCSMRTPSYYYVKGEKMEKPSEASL
Summary of the method: (§3)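 TcTryR (about 2 nM) in 40 mM HEPES, 1 mM EDTA, pH 7.5, 100 µM NADPH; inhibitor at fixed 2 or 5 µM (screening range 1–5 µM) from DMSO stock; TS2 fixed at 40 or 100 µM; absorbance decrease monitored; percent inhibition versus DMSO control.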

[6] = biological target: Trypanothione reductase (Trypanosoma cruzi) (UniProt P28593); test: Inhibition of Trypanosoma cruzi trypanothione reductase at 2 uM using 100 uM trypanothione disulfide as substrate by spectrophotometric method relative to control; summary of the method: as §3
[7] = biological target: Trypanothione reductase (Trypanosoma cruzi) (UniProt P28593); test: Inhibition of Trypanosoma cruzi trypanothione reductase at 5 uM using 100 uM trypanothione disulfide as substrate by spectrophotometric method relative to control; summary of the method: as §3
Trypanosoma brucei [8] = test: Inhibition of Trypanosoma brucei trypanothione reductase at 5 uM using 40 uM trypanothione disulfide as substrate by spectrophotometric method relative to control; summary of the method: as §2
Leishmania infantum = test: Antileishmanial activity against Leishmania infantum; assay type: functional
[9] = biological target: Trypanothione reductase (Trypanosoma cruzi) (UniProt P28593); test: Inhibition of Trypanosoma cruzi trypanothione reductase at 2 uM using 40 uM trypanothione disulfide as substrate by spectrophotometric method relative to control; summary of the method: as §3
[10] = biological target: Rhodesain (Trypanosoma brucei rhodesiense) (UniProt Q95PM0); test: Inhibition of Trypanosoma brucei rhodesiense rhodesain assessed as second-order rate constant using Cbz-Phe-Arg-AMC as substrate measured for 10 mins by spectrofluorometric analysis
[11] = biological target: Rhodesain (Trypanosoma brucei rhodesiense) (UniProt Q95PM0); test: Inhibition of Trypanosoma brucei rhodesiense rhodesain using Cbz-Phe-Arg-AMC as substrate by spectrofluorometric analysis
Rhodesain = Rhodesain (Trypanosoma brucei rhodesiense, UniProt Q95PM0); test: Inhibition of Trypanosoma brucei rhodesiense rhodesain using Cbz-Phe-Arg-AMC as substrate measured for 10 mins by spectrofluorometric analysis
Chain of Rhodesain (Q95PM0 whole entry): as the sequence (Q95PM0 1-450) above

[12] = biological target: Trypanothione reductase (Trypanosoma cruzi) (UniProt P28593); test: Inhibition of Trypanosoma cruzi trypanothione reductase at 50 uM using 100 uM trypanothione disulfide as substrate by spectrophotometric method relative to control
[13] = Mixed-type inhibition of Trypanosoma brucei trypanothione reductase assessed as enzyme-substrate-inhibitor complex using varying levels of trypanothione disulfide as substrate by Lineweaver-burk plot analysis
Summary of the method: (§4)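 TbTryR kinetics in HEPES/EDTA pH 7.5 with 100 µM NADPH; TS2 varied 20–200 µM at several inhibitor levels, DMSO control; Lineweaver-Burk plots; Ki and Ki' fitted.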

[14] = Inhibition of trypanothione reductase
[15] = Stability of the compound; assay type: physicochemical
[16] = Mixed-type inhibition of Trypanosoma brucei trypanothione reductase assessed as enzyme-substrate complex using varying levels of trypanothione disulfide as substrate by Lineweaver-burk plot analysis; summary of the method: as §4
J774.1 = test: Cytotoxicity against mouse J774.1 cells after 24 hrs by alamar blue assay; assay type: cell-based; conditions: J774.1, 24 h
[17] = Selectivity index, ratio of IC50 for mouse J774.1 cells to IC50 for Trypanosoma brucei brucei TC221 measured after 48 hrs; assay type: toxicity; conditions: J774.1 cells (versus Trypanosoma brucei brucei TC221), read-out: Ratio IC50
Summary of the method: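 Selectivity index computed as IC50 (J774.1 macrophages, alamarBlue) divided by IC50 (T. b. brucei TC221, alamarBlue); duplicate determinations, means used.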

Structure (SMILES) | IC50 [1] | inhibition (Trypanosoma brucei [2]) | inhibition [3] | IC50 [4] | inhibition [5] | inhibition [6] | inhibition [7] | inhibition (Trypanosoma brucei [8]) | Activity (Leishmania infantum) | inhibition [9] | K [10] | inhibition [11] | IC50 (Rhodesain) | inhibition [12] | Ki [13] | inhibition [14] | Stability [15] | Ki [16] | IC50 (J774.1) | selectivity ratio at 48 h [17]
c1ccc2c(NCCCCCCCNc3c4c(nc5ccccc35)CCCC4)c3c(nc2c1)CCCC3 | 590 nM | 53% | 44% | 160 nM | 66.4% | 23.2 to 25.8% | 51 to 55% | 66% | Active | 34.4 to 37.8% |  |  |  |  |  |  |  |  |  | 
CN1CCN(C(=O)N[C@@H](Cc2ccccc2)C(=O)N[C@H](/C=C/S(=O)(=O)c2ccccc2)CCc2ccccc2)CC1 |  |  |  |  |  |  |  |  |  |  | 500000 M⁻¹ s⁻¹ |  |  |  |  |  |  |  |  | 
c1ccc2c(NCCCCCCCCNc3c4c(nc5ccccc35)CCCC4)c3c(nc2c1)CCCC3 | 660 nM |  | 87% | 400 nM | 73.3 to 78.3% | 28.8 to 32.9% | 64.4 to 68.5% |  | Active | 45 to 46.7% |  | Dose-dependent effect | 16900 nM | 100% |  |  |  |  |  | 
C1=Cc2c(nc3ccccc3c2NCCCCCCCNc2c3c(nc4ccccc24)CCC=C3)CC1 | 10 nM | 53% |  | 10 nM |  |  |  | 47% | Active |  |  |  |  |  | 12000 nM | Active | Stable | 1200 nM | 1500 nM | 152
